The values that follow come from paper PMC6136352 (Journal of Enzyme Inhibition and Medicinal Chemistry, 2018).

The IC50 is the concentration that gives 50% inhibition.

Data set [1] concerns KG1a cells. Put plainly: MTT cytotoxicity assay, KG1a. It counts as cell-based, human. As to conditions: for IC50: Homo sapiens, KG-1a, 72 h, read-out: IC50 KG1a. A digest of the protocol: (§1)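 Exponentially growing leukaemia lines were seeded at 1 × 10⁴ cells/well in supplemented RPMI 1640. After 24 h, test compounds were added over a concentration range for 72 h, with adriamycin as positive control. MTT (5 mg/ml stock) was added for 4 h. Plates were spun at 2000 rpm for 20 min, the supernatant replaced by DMSO, and absorbance read at 570 nm. IC50 was fitted; each value is the mean of three independent experiments.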

Data set [2] has as its system HL-60 cells. Put plainly: MTT cytotoxicity assay, HL-60. The data set is classed as cell-based. Conditions: Homo sapiens, HL-60, 72 h, read-out: IC50 HL-60. In short, it runs like this: as §1
For data set [3] the following is noted: cited from earlier work.
The conditions of data set [4]: cited from earlier work. This is another data set of the same source.

As for `COc1cccc2c1C(=O)c1c(O)c3c(c(O)c1C2=O)C[C@@](O)(C(=O)CO)C[C@@H]3O[C@H]1C[C@H](N)[C@H](O)[C@H](C)O1` [ADR, adriamycin], the IC50 in data set [1] came to 0.75 ± 0.05 µM; in data set [2] it was 22 ± 5 nM. Further, the “drop of activity against KG1a than that against HL-60” value in data set [1] (ratio of IC50 values) is 34 folds.

Take `C=C1C(=O)O[C@H]2[C@H]1CC/C(C)=C/CC[C@@]1(C)O[C@@H]21` [PTL, Parthenolide]: the IC50 in data set [1] is 6.1 ± 1.8 µM; in data set [2] it was 3800 ± 1200 nM. For the same compound, the solubility entry in data set [3] is reported as “poor solubility”. Moreover, the “stability in acidic and basic conditions” value in data set [4] was “instability in both acidic and basic conditions”.
